From ChEMBL document CHEMBL1126798, “Keto/enol epoxy steroids: a new structural class of HIV-1 Tat inhibitors” (J Med Chem, 1993) come the findings set out here.

One data set has as its system H9. Kind of data set: Inhibition of HIV-1 replication in H9 cells infected with three different concentrations of HIV IIIB strain. Particulars: Homo sapiens. The format is functional, cell-based. The method in brief: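 H9 cells infected at three HIV IIIB inoculum levels, then exposed to 3-5 compound concentrations for 5 days. Fresh media and compound replaced on day 3. p24 antigen in culture media measured by ELISA on the final day, mean OD with n = 4 per dose. IC50 found for at least two viral doses, over 3-5 individual assays.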

A further data set has as its target T1, Protein Tat (Human immunodeficiency virus type 1 group M subtype B (isolate PCV12)(HIV-1), UniProt P04326).
T1 sequence (P04326 whole entry): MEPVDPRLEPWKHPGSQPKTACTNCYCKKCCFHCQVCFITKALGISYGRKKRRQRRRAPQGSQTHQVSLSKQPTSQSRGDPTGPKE
In words: Inhibition of HIV-1 nuclear regulatory protein Tat. The arrangement: species or system Human immunodeficiency virus type 1 (CLONE 12). The method in brief: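 SW480 cells co-transfected with an HIV-1 LTR-driven CAT reporter plasmid and an SV40 promoter-driven Tat plasmid. Cells incubated with dose-ranged compound for 48 h. Tat-induced expression read out as CAT enzyme activity. IC50 and 95% confidence intervals taken from percent-inhibition dose-response curves over 3-5 runs. Counter-screen used an SV40 promoter-driven CAT plasmid (Tat-independent).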

The nature of data set [1]: Therapeutic index against HIV-1 whole cell assay was determined, expressed as the ratio of IC50s of cell cytotoxicity to that of HIV replication. Particulars: human immunodeficiency virus 1, HIV-1 whole cell assay; read-out: Therapeutic index. The method in brief:
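Cytotoxicity: uninfected H9 cells incubated 5 days with the same compound concentrations as the antiviral assay, viable cells counted by trypan blue exclusion. Ratio taken of the cytotoxic IC50 to the IC50 for HIV IIIB replication (p24 ELISA, 5 days, medium and compound renewed day 3).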

One may read the IC50 as the concentration that gives 50% inhibition. Higher therefore signals weaker potency.

Take `CC(=O)O[C@H]1CCC2C3CC[C@]45O[C@H]4C(O)=C(C(N)=O)C[C@]5(C)C3CC[C@@]21C` (stereo not given in full): the IC50 turned out to be 2400 nM in the data set with H9 and 2600 nM at Protein Tat. In addition, the selectivity ratio in data set [1] is 1.6.

For the molecule `CC(=O)O[C@H]1CC[C@H]2[C@@H]3CC[C@]45OC4C(=O)C(S(C)(=O)=O)C[C@]5(C)[C@H]3CC[C@]12C` (stereo not given in full), the IC50 in the data set on H9 is 300 nM; on Protein Tat, 2600 nM. Besides, the selectivity ratio in data set [1] is 4.3.

Take `C[C@]12CC[C@H]3[C@@H](CC[C@]45OC4C(=O)C(S(C)(=O)=O)C[C@]35C)[C@@H]1CC[C@@H]2O` (stereo not given in full): the IC50 in the data set on H9 stood at 1400 nM; against Protein Tat, 8400 nM. Also, in data set [1], the selectivity ratio stood at 3.9.

Turning to `O=C1CN=C(c2ccc[nH]2)c2cc(Cl)ccc2N1`, the IC50 in the data set on H9 came to 600 nM; against Protein Tat, 4000 nM. The selectivity ratio in data set [1] came to 5.9.

`C[C@]12CCC3C(CC[C@]45OC4C(O)=C(C(N)=O)C[C@]35C)C1CC[C@@H]2O` (stereo not given in full): the concentration for half-maximal inhibition (IC50) was 1200 nM in the data set with H9 and 14300 nM against Protein Tat. In data set [1], the selectivity ratio was found to be 6.5.
